MrgX1 agonist: human MrgX1 receptor agonism, primary screen; MrgX1-HEK293 cells, Fluo-4 calcium fluorescence, agonist mode; stronger effect = higher value; Q96LB2; B-score at 10 µM; 310,000 compounds, 0.44% hits; AID 588627;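 active means calcium response B-score plate-corrected fluorescence ratio at least 3 library SD, with starting fluorescence B-score inside 5 SD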
Target sequence (Q96LB2 whole entry, looked up): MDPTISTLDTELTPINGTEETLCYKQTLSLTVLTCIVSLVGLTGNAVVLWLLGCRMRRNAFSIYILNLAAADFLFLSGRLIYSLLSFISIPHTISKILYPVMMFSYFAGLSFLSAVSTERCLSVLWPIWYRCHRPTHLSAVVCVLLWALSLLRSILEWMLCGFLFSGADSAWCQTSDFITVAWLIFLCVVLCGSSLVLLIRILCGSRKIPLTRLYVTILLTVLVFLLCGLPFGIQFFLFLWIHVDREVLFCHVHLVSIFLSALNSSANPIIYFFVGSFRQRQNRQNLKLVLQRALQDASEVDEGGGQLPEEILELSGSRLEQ
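Material: HEK293 cells stably expressing human MrgX1 receptor | Quantity: 15,000 cells per well | Times: Cells plated overnight, dye loaded 0.5 h 37 °C, 0.5 h room temperature | Measured by: Kinetic Fluo-4 NW fluorescence of intracellular calcium | Control set: Positive and negative controls per plate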
MrgX1 antagonist: antagonists of human MrgX1 receptor. Q96LB2. B-score at 10 µM. 310,000 compounds, 1.3% hits. AID 588676. MRGX1-HEK293 calcium flux, Fluo-4, BAM8-22 antagonism; stronger effect = lower value;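 active means calcium-response B-score plate-corrected more than 3 library SD below zero, starting fluorescence within 5 deviations, no agonist response on first addition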;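 further: peak minus trough fluorescence over baseline after final BAM8-22 challenge near maximal dose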
RGS4 act: potentiators or activators of RGS4. HEK293 M3R/inducible RGS4, carbachol calcium flux Fluo4; stronger effect = lower value. B-score at 10 µM. 310,000 compounds, 0.92% hits;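 active means B-score of the integrated calcium signal more than 4 SD below the library mean, with starting fluorescence not abnormally high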;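 further: negative B-score means reduced calcium response which marks RGS4 activation or potentiation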
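Test system: HEK293 cells with stable M3R and inducible RGS4; also added: carbachol at ECmax as muscarinic agonist stimulus; schedule: dye loading 30 min 37 °C, buffer rest 30 min RT; technique: kinetic calcium fluorescence imaging with Fluo4-AM dye, 2 µM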
RGS4 inh: inhibitors of human RGS4 | P49798 | 310,000 compounds, 0.45% hits | B-score at 10 µM | HEK293 M3R/RGS4 inducible, Fluo-4 calcium flux; stronger effect = higher value; triggered by carbachol at its EC20;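 active means B-score, a plate-corrected calcium signal, over three deviations above library mean, with baseline fluorescence within five deviations of library mean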;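 further: RGS4 expression induced by doxycycline in cells with stable M3 receptor; B-score is computed from the integrated fluorescence ratio over baseline after carbachol; higher B-score means a larger calcium signal and so more RGS4 inhibition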
Target sequence (P49798 whole entry, looked up): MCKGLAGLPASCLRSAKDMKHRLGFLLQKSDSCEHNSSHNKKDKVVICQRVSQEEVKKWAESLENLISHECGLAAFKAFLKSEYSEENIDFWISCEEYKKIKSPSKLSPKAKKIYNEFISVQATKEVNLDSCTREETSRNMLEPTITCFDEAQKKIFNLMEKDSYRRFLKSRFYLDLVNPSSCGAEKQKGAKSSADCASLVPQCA
MrgX1 PAM: allosterically activates human MrgX1 receptor signaling. 310,000 compounds, 0.63% hits. MrgX1-HEK293, Fluo-4 calcium flux, FDSS; stronger effect = higher value. B-score at 10 µM. Q96LB2;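 active means plate-corrected calcium response at least 3 library SD above typical, normal starting fluorescence, not activating the receptor alone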;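 further: compound read alongside a low EC10 to EC30 dose of BAM8-22 agonist; peak minus trough fluorescence over baseline measured at the second addition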
Active calls of the source: *; i = inactive; · = no result given. Compounds with a hit are over-represented: about 3.5% of the library has one in this group of screens.

SMILES | MrgX1 agonist | MrgX1 antagonist | RGS4 act | RGS4 inh | MrgX1 PAM
CCCOc1ccc(/C=N/NC(=O)CSCc2ccc([N+](=O)[O-])cc2)cc1OCC | i | i | i | i | i
CC(C)CN(C(=O)c1ccco1)c1nc2ccccc2s1 | i | i | i | i | i
CC12CN(C(=O)c3cccc([N+](=O)[O-])c3)C3(C#N)CC1CCC23C (centres undefined) | i | i | i | i | i
CCc1ccc(-c2cc(C)no2)cc1S(=O)(=O)NCCc1ccc(OC)c(OC)c1 | i | i | i | i | i
Clc1ccc2oc3c(Cl)ncnc3c2c1 | i | i | i | i | i
CC(C)(C)c1ccc(C(=O)NC(=S)NNC(=O)COc2ccccc2)cc1 | 45.2* | i | -7.46* | i | i
Cc1ccc(C2(C)NC(=O)N(CC(=O)NC(C)c3ccccc3)C2=O)cc1 (centres undefined) | i | i | i | i | i
O=C(NCCc1ccccc1)c1cnc2n(c1=O)CCS2 | i | i | i | i | i
CN(C)S(=O)(=O)N(CC(=O)NCCSCc1ccc(Cl)cc1)c1ccccc1 | i | -7.83* | i | i | i
COc1ccc(C(CNC(=O)C(C)Oc2ccc(Br)cc2)N2CCCC2)cc1 (centres undefined) | i | i | i | i | i
CCn1cc([N+](=O)[O-])nc1C | i | -7.54* | i | i | i
CCCCCc1cc(=O)oc2c(C(CCN3CCCC3)c3cc(OC)c(OC)c(OC)c3)c(OC)cc(OC)c12 (centres undefined) | i | -5.35* | i | i | i
Cc1c(NC(=O)c2ccc(NS(=O)(=O)c3ccccc3)cc2)c(=O)n(-c2ccccc2)n1C | i | i | i | i | i
CCOc1ccc(C(=O)NCC(=O)NNC(=O)C2COc3ccccc3O2)cc1OCC (centres undefined) | i | -5.38* | i | i | i
O=C(O)C1=CC[C@@H](c2ccc(Cl)cc2)N(S(=O)(=O)c2ccc(Cl)cc2)[C@H]1c1ccc(F)cc1 | i | i | · | · | 8.26*
CC1(C)CC(=O)c2sc(NC(=O)c3ccco3)nc2C1 | i | i | i | i | i
O=C(NCC(c1cccnc1)N1CCOCC1)NC1CCCCC1 (centres undefined) | i | i | i | i | i
Cc1cccc(C(=O)NNC(=O)CCC(=O)Nc2cccc(Cl)c2C)c1 | i | -6.94* | i | i | i
N#C/C(=C\c1ccccc1)C(=O)Nc1nncs1 | i | i | i | i | 8.03*
O=C(NNc1c(Cl)cccc1Cl)c1ccno1 | i | i | i | i | i
Cc1sc2ncnc(N3CCC(C(=O)NNC(=O)COc4ccccc4F)CC3)c2c1C | i | i | -7.68* | i | i
O=C(COC(=O)c1ccc2c(c1)C(=O)N(Cc1ccncc1)C2=O)Nc1cccc2ccccc12 | i | i | i | i | i
CN(C(=O)C(C)(C)C)c1ccc(OCC(=O)N2CCc3ccccc3C2)cc1 | i | i | -7.43* | i | i
O=C(Nc1nc2ccccc2s1)C1CCN(S(=O)(=O)c2cc([N+](=O)[O-])ccc2Cl)CC1 | i | -5.32* | i | i | i
Cc1ccc2c(c1)C=CC(C)(C)S2(=O)=O | i | i | i | i | i
SMILES | MrgX1 agonist | MrgX1 antagonist | RGS4 act | RGS4 inh | MrgX1 PAM
C#CCOCCOCCOCCNc1nc(N2CCN(C(=O)CCCCCCCCCCNC(=O)[C@H]([C@@H](C)CC)n3cc(CCCCCN)nn3)CC2)nc(N2CCN(C(=O)CCCCCCCCCCNC(=O)[C@H](CCCCN)n3cc(CCCC(=O)O)nn3)CC2)n1 | i | i | · | · | i
NC(N)=N/N=C/c1cccc(Cl)c1Cl | i | i | i | i | i
CCN(C(=O)COC(=O)c1ccccc1SCC(=O)NC1CCCCCCC1)C1CCS(=O)(=O)C1 (centres undefined) | i | i | i | i | i
CSc1ccc(CN2CCN(CC=C(C)C)C(CCO)C2)cc1 (centres undefined) | i | i | i | i | i
CC(=O)N1CCOc2ccc(S(=O)(=O)N3CCC(C(=O)Nc4cc(C)ccc4C)CC3)cc21 | i | i | i | i | i
O=C(NCc1ccccc1Cl)c1cnc2n(c1=O)CCS2 | i | -4.73* | i | i | i
COc1nccnc1NS(=O)(=O)c1ccc(N)cc1 | · | · | i | i | ·
CCOC(=O)CSc1nc(N)c(C#N)c(-c2ccc(OC)cc2)c1C#N | i | -5.8* | i | i | i
O=C1CC(Cc2ccccc2)C(=O)N1CCc1ccc2c(c1)OCO2 (centres undefined) | i | i | i | i | i
Nc1ccc2c(c1)Nc1ccccc1CC2 | i | i | i | i | i
CC1CC(CC(C)C(=O)NC(=S)Nc2ccc(S(N)(=O)=O)cc2)C(=O)O1 (centres undefined) | i | -6.52* | i | i | i
COc1ccc(CNC(=S)Nc2ccccc2)cc1Cl | i | i | i | i | i
Cc1sc2nc(SCC(=O)NCc3ccco3)n(C)c(=O)c2c1C | i | i | i | i | i
O=c1[nH]c(S)c(/C=C2\C=Nc3ccccc32)s1 | i | -5.37* | i | i | i
C/C=C/C=N/Nc1nc(C)cc(=O)[nH]1 | i | i | i | i | i
Cc1nn(-c2ccccc2)c(C)c1-c1cc(C(=O)N/N=C/c2ccc(O)cc2)[nH]n1 | i | i | -7.12* | i | i
CCCCCCNC(=O)N[C@H](C(=O)NCCC[C@H]1CN2C(=NC[C@H]2C)N1CCC(c1ccccc1)c1ccccc1)C(C)O (some centres undefined) | i | i | · | · | i
N#C/C(=N/Nc1ccc(OC(F)(F)F)cc1)C(N)=S | i | i | i | i | i
COc1ccc(-n2c(SCC(=O)N3CCOCC3)nc3ccccc3c2=O)cc1 | i | i | i | i | i
C[N+](C)(C)CCCNC(=O)c1ccc(/C=N/O)nc1 | i | -5.11* | i | i | i
O=[N+]([O-])c1ccc(O)c(/C=N/NC2=NS(=O)(=O)c3ccccc32)c1 | i | i | i | i | 8.46*
Cc1ccc(CNCc2cc(Cl)ccc2O)cc1 | i | i | · | · | i
CC(C)CCNC(=O)CSc1nnc(-c2ccc(S(=O)(=O)N3CCCC3)cc2)n1C | i | -5.37* | i | i | i
Cn1nnnc1N=N/C(=N/Nc1ccccc1)c1ccccc1 | i | i | i | i | i
CCN(CC)c1ccc(/C=N/NC(=O)CNC(=O)C2COc3ccccc3O2)c(O)c1 (centres undefined) | i | i | i | i | i
CC1=CC(=Nc2c(C)n(C)n(-c3ccccc3)c2=O)C=CC1=O | i | i | i | 10.6* | i
COc1ccc(NC(=O)N2CCN(c3nc(-c4cccc(OC)c4)cs3)CC2)cc1 | i | i | -6.99* | i | i

Screening data deposited in PubChem by Johns Hopkins Ion Channel Center.
